For one data set, the system named is Chorioallantoic membrane. The data set is described as follows: Antiangiogenic activity in chicken chorioallantoic membrane assessed as reduction in neovascularization at 50 ug/ml measured after 72 hrs by CAM assay. Type of data set: functional. The settings on record: Gallus gallus. The gist of the method: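 Fertilized chicken eggs incubated 6 days at 37 °C; shell windowed and CAM treated (compounds and controls at […] as printed; saline vehicle control). Eggs re-incubated humidified; membranes fixed and harvested after 72 h. Angiogenesis scored by counting blood vessels and imaging neovascular zones; ten eggs per group.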

Data set [1] in a line: Solubility of the compound in water. Format: physicochemical. The settings on record: buffer.
The next data set has as its system HEK293. The data set is described as follows: Cytotoxicity against human HEK293 cells measured after 48 to 72 hrs by MTT assay. Format: cell-based. A digest of the protocol: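 Cells seeded at 3 × 10^3 per well in 96-well plates, incubated overnight, then given fresh medium with a range of drug concentrations for 48 h or 72 h. MTT added (final 500 µg/mL) for 4 h, formazan dissolved in DMSO, absorbance at 570 nm; IC50 derived. Mean ± SD of 3 independent tests.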
(Tetrazolium assays rely on reduction of a dye to a coloured formazan, in cell work by metabolically active cells.)

The test system of another data set is B16. The data set is described as follows: Antitumour activity against mouse B16 cells assessed as cell growth inhibition measured after 72 hrs by SRB assay. The conditions noted are these: B16, 72 h. Type of data set: functional, cell-based. The gist of the method:
(§1)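 Exponentially growing cells trypsinized, seeded at 5 × 10^4 cells/mL in 96-well plates, cultured overnight, then exposed to compounds for 72 h. Cells fixed with 10% TCA 1 h, stained with SRB 15 min, dye dissolved in Tris-HCl, absorbance read; 50% growth-inhibitory concentration calculated.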
In general terms: The SRB assay estimates cell density from bound dye.

In another data set the test system is MGC-803. The data set is described as follows: Antitumour activity against human MGC803 cells assessed as cell growth inhibition measured after 72 hrs by SRB assay. Format: functional, cell-based. The settings on record: MGC-803, 72 h. The gist of the method:
as §1

Another data set has as its system A549. The data set is described as follows: Antitumour activity against human A549 cells assessed as cell growth inhibition measured after 72 hrs by SRB assay. The conditions noted are these: A549, 72 h. Format: functional, cell-based. The gist of the method: as §1
A further data set has as its system SK-N-SH. The data set is described as follows: Antitumour activity against human SK-N-SH cells assessed as cell growth inhibition measured after 72 hrs by SRB assay. Type of data set: functional, cell-based. A digest of the protocol:
as §1

The subject of a further data set is ECa-109 cell line. The data set is described as follows: Antitumour activity against human EC109 cells assessed as cell growth inhibition measured after 72 hrs by SRB assay. Type of data set: functional, cell-based. The conditions noted are these: ECa-109, 72 h. The gist of the method: as §1
In the next data set the test system is SMMC-7721. The data set is described as follows: Antitumour activity against human SMMC7721 cells assessed as cell growth inhibition measured after 72 hrs by SRB assay. Format: functional, cell-based. The settings on record: SMMC-7721, 72 h. A digest of the protocol:
as §1

Activity calls are given as the source filed them. No cut-off for these calls is given here. Bounds are passed on as bounds.

Usually IC50 stands for the midpoint of a concentration-inhibition curve. As to `COc1cc2c(cc1O)CC[C@@H]1[C@@H]2CC[C@]2(C)C(=O)/C(=C/c3cccc(Cl)c3)C[C@@H]12`, the inhibition entry in the data set on Chorioallantoic membrane was “Active”. For the same molecule, the solubility result in data set [1] is recorded as “Soluble”. Besides, the IC50 in the data set on HEK293 stood at 77.1 µM; in the data set with B16, 10.1 µM; in the data set on MGC-803 it was 12.3 µM; in the data set on A549 it was 22.6 µM; in the data set on SK-N-SH, 21 µM; in the data set with ECa-109 cell line, 24.3 µM. The IC50 with SMMC-7721 is 16.9 µM.

As for `COc1cccc(/C=C/C(=O)c2cc3c(cc2O)CC[C@@H]2[C@@H]3CC[C@]3(C)[C@@H](O)CC[C@@H]23)c1`, the inhibition result with Chorioallantoic membrane is “Active”. Further, in [1], the solubility entry is reported as “Soluble”. Further, the IC50 in the data set on HEK293 worked out at 13.1 µM; in the data set on B16, 8.9 µM; in the data set with MGC-803 it was 4 µM; with A549, 5.5 µM; in the data set with SK-N-SH, 4.5 µM; in the data set with ECa-109 cell line it was 5.6 µM. Moreover, the IC50 with SMMC-7721 stood at 26.1 µM.

`COc1cc2c(cc1O)CC[C@@H]1[C@@H]2CC[C@]2(C)C(=O)/C(=C/c3cccc(OC)c3OC)C[C@@H]12`: the solubility result in data set [1] was “Soluble”. For the same molecule, the IC50 in the data set with HEK293 amounted to 51 µM; in the data set with B16, 12.7 µM; with MGC-803 it was 18.3 µM; with A549 it was 20.4 µM; in the data set on SK-N-SH, 18.2 µM; with ECa-109 cell line, 10.5 µM. For the same molecule, in the data set with SMMC-7721, the IC50 amounted to 8.6 µM.

Turning to `C[C@]12CC[C@@H]3c4cc(C(=O)/C=C/c5ccc(OCc6ccccc6)cc5)c(O)cc4CC[C@H]3[C@@H]1CC[C@@H]2O`, in the data set with Chorioallantoic membrane, the inhibition result is “Active”. Besides, in data set [1], the solubility entry is “Soluble”. Also, the IC50 was > 100 µM in the data set on HEK293; > 128 µM in the data set on B16; > 128 µM in the data set on MGC-803; 52.6 µM in the data set with A549; > 128 µM in the data set with SK-N-SH; > 128 µM in the data set on ECa-109 cell line. Besides, in the data set with SMMC-7721, the IC50 was > 128 µM.

Regarding `COc1cc2c(cc1O)CC[C@@H]1[C@@H]2CC[C@]2(C)C(=O)/C(=C/c3ccc(S(C)(=O)=O)cc3)C[C@@H]12`, the IC50 in the data set with HEK293 is > 100 µM; with B16, 7.7 µM; with MGC-803, 10.5 µM; with A549, 5.9 µM; in the data set with SK-N-SH, 20.5 µM; in the data set with ECa-109 cell line, 18.2 µM. Further, in the data set on SMMC-7721, the IC50 worked out at 37.3 µM.

Turning to `COc1cc2c(cc1O)CC[C@@H]1[C@@H]2CC[C@]2(C)C(=O)/C(=C/c3cccc([N+](=O)[O-])c3)C[C@@H]12`, the solubility result in data set [1] is “Soluble”. The IC50 came out at 6.7 µM in the data set on B16; 12.7 µM in the data set with MGC-803; 21.2 µM in the data set with A549; 24.5 µM in the data set on SK-N-SH; 23.3 µM in the data set on ECa-109 cell line; 8.1 µM with SMMC-7721.

Consider `COc1cc2c(cc1O)CC[C@@H]1[C@@H]2CC[C@]2(C)C(=O)/C(=C/c3ccc(F)cc3)C[C@@H]12`, for which the inhibition result with Chorioallantoic membrane is “Active”. In addition, the solubility entry in [1] is on record as “Soluble”. Moreover, the IC50 in the data set on HEK293 turned out to be 87.8 µM; in the data set with B16 it was 16.8 µM; in the data set on MGC-803 it was 13.5 µM; in the data set with A549, 25.3 µM; in the data set with SK-N-SH it was 27 µM; in the data set on ECa-109 cell line, 19.9 µM. Moreover, the IC50 with SMMC-7721 is 8.2 µM.

Take `COc1cc2c(cc1O)CC[C@@H]1[C@@H]2CC[C@]2(C)C(=O)/C(=C/c3ccc(Br)cc3)C[C@@H]12`: in the data set on Chorioallantoic membrane, the inhibition entry was “Active”. Besides, the solubility result in data set [1] is “Soluble”. The IC50 is 48.9 µM in the data set with HEK293; 2.6 µM with B16; 14.1 µM in the data set on MGC-803; 39.4 µM in the data set on A549; 42 µM with SK-N-SH; 17.6 µM in the data set with ECa-109 cell line. For the same molecule, the IC50 with SMMC-7721 worked out at 0.1 µM.

Source of the values: ChEMBL document CHEMBL4393712, “Discovery of chalcone-modified estradiol analogs as antitumour agents that Inhibit tumour angiogenesis and epithelial to mesenchymal transition” (Eur J Med Chem, 2019).
